Laboratory results as given in ChEMBL document CHEMBL4382255, “Design, synthesis and activity of Mnk1 and Mnk2 selective inhibitors containing thieno[2,3-d]pyrimidine scaffold” (Eur J Med Chem, 2019).
The source made the active and inactive calls. Unless noted, the calls are words filed in the database; no cut-off is given here.

Legend:
[1] = tested on: 3T3-L1; assay: Effect on total eIF4E protein level in mouse 3T3L1 cells at 3 uM after 2 hrs by Western blot analysis; type: ADME, cell-based; conditions: 3t3-l1, 2 h
Method in brief: (§1)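 Mouse 3T3-L1 pre-adipocytes (DMEM high glucose, 10% heat-inactivated FBS, 37 °C, 5% CO₂) treated 2 h with compounds at 3 μM or lower concentrations down to 0.1 μM final; DMSO vehicle 0.03-0.05% final. RIPA lysates cleared, equal protein resolved by SDS-PAGE, immunoblotted for P-eIF4E and total eIF4E, fluorescent secondary detection.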

[2] = organism: Mus musculus; assay: Inhibition of MNK in mouse 3T3L1 cells assessed as reduction of eIF4E phosphorylation at 3 uM after 2 hrs by Western blot analysis; type: cell-based; method in brief: as §1
[3] = organism: Mus musculus; assay: Inhibition of MNK in mouse 3T3L1 cells assessed as reduction of eIF4E phosphorylation at 0.1 uM after 2 hrs by Western blot analysis; type: cell-based; method in brief: as §1
[4] = molecular target: MAP kinase-interacting serine/threonine-protein kinase 1 (Mus musculus) (UniProt O08605); assay: Inhibition of MNK1 in C57BL/6J mouse embryonic fibroblasts assessed as decrease in eIF4E phosphorylation at 0.1 to 0.3 uM after 2 hrs by Western blot analysis relative to control
Method in brief: (§2)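 MEFs from E13.5 C57BL/6J embryos, wild-type, MNK1-KO or MNK2-KO (DMEM, 10% FBS), treated 2 h with inhibitor at indicated concentrations, including a lower-concentration series in MNK1-KO cells; CGP57380 at 50 μM as reference. Lysates analysed by SDS-PAGE/western blot for P-eIF4E; quantified from three independent experiments, SEM.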

[5] = molecular target: MAP kinase-interacting serine/threonine-protein kinase 2 (Mus musculus) (UniProt Q8CDB0); assay: Inhibition of MNK2 in MNK1-knockout C57BL/6J mouse embryonic fibroblasts assessed as decrease in eIF4E phosphorylation at 0.5 uM after 2 hrs by Western blot analysis; method in brief: as §2
[6] = organism: Mus musculus; assay: Inhibition of mTORC2 in mouse 3T3L1 cells assessed as reduction in PKB phosphorylation at Ser473 residue at 0.1 to 5 uM after 2 hrs by Western blot analysis; type: cell-based
Method in brief: (§3)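 3T3-L1 cells treated 2 h with inhibitor at indicated concentrations (DMSO <0.05% v/v). RIPA lysates, equal protein by Bradford, SDS-PAGE and western blot with phospho-specific antibodies (ERK, RSK, PKB Ser473, 4E-BP1, rpS6); fluorescent secondary imaging. Quantified from three independent experiments, SEM error bars.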

[7] = organism: Mus musculus; assay: Inhibition of ERK signalling in mouse 3T3L1 cells assessed as reduction in RSK phosphorylation at […] residue at 0.1 to 5 uM after 2 hrs by Western blot analysis; type: cell-based; method in brief: as §3
[8] = molecular target: Mitogen-activated protein kinase 1 and 3 (ERK2 and ERK1) (Mus musculus) (UniProt P63085+Q63844); assay: Inhibition of ERK1/2 phosphorylation at Thr202/Tyr204 residues in mouse 3T3L1 cells at 0.1 to 5 uM after 2 hrs by Western blot analysis; type: cell-based; method in brief: as §3
[9] = molecular target: MAP kinase-interacting serine/threonine-protein kinase 2 (Mus musculus) (UniProt Q8CDB0); assay: Inhibition of MNK2 in MNK1-knockout C57BL/6J mouse embryonic fibroblasts assessed as decrease in eIF4E phosphorylation at 0.003 to 0.03 uM after 2 hrs by Western blot analysis; method in brief: as §2
[10] = tested on: MDA-MB-231; assay: Antimigratory activity against human MDA-MB-231 cells after 24 hrs by DAPI staining-based Transwell assay; type: functional, cell-based
Method in brief: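 MDA-MB-231 cells pre-treated with inhibitor 60 min, then 3 x 10⁵ cells seeded into 8 μm-pore Transwell inserts pre-coated with 10 μg/ml collagen (collagen as attractant). After 24 h, migrated cells in bottom well stained with DAPI, imaged at ×10 and counted. Triplicate assays, mean ± SEM.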

[11] = molecular target: MAP kinase-interacting serine/threonine-protein kinase 1 (Homo sapiens) (UniProt Q9BUB5); assay: Inhibition of GST-fused MNK1a (unknown origin) expressed in HEK293 cells using eIF4E as substrate after 30 mins by Western blot analysis; type: cell-based
Method in brief: (§4)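 GST-MNK1a or GST-MNK2a expressed in transfected HEK293 cells, purified by glutathione pull-down. Incubated in 25 mM Tris-HCl pH 7.5, 50 mM KCl, 2 mM MgCl₂ with 20 µM ATP and 65 ng E. coli-expressed eIF4E, 30 °C, 30 min, ± inhibitor. Stopped with sample buffer; immunoblotted for P-eIF4E Ser209, eIF4E and GST. Conditions pre-set within linear range.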

[12] = molecular target: T1, MAP kinase-interacting serine/threonine-protein kinase 1/2 (Homo sapiens) (UniProt Q9HBH9+Q9BUB5); assay: Inhibition of MNK in human MDA-MB-231 cells assessed as decrease in eIF4E phosphorylation at 3 uM up to 72 hrs by Western blot analysis; type: cell-based
Method in brief: (§5)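 MDA-MB-231 cells treated with inhibitor at indicated concentrations for 2 h, or at 3 μM for times up to 72 h (DMSO vehicle <0.05%). Cells lysed in RIPA buffer; supernatants analysed by SDS-PAGE and western blot for P-eIF4E and total eIF4E. CGP57380 at 30 μM as reference.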

[13] = organism: Mus musculus; assay: Inhibition of mTORC1 in mouse 3T3L1 cells assessed as reduction in 4EBP1 at Ser65 residue phosphorylation at 0.1 to 5 uM after 2 hrs by Western blot analysis; type: cell-based; method in brief: as §3
[14] = molecular target: MAP kinase-interacting serine/threonine-protein kinase 1 (Mus musculus) (UniProt O08605); assay: Inhibition of MNK1 in MNK2-knockout C57BL/6J mouse embryonic fibroblasts assessed as decrease in eIF4E phosphorylation at 0.3 to 5 uM after 2 hrs by Western blot analysis; method in brief: as §2
[15] = molecular target: MAP kinase-interacting serine/threonine-protein kinase 1 (Mus musculus) (UniProt O08605); assay: Inhibition of MNK1 in C57BL/6J mouse embryonic fibroblasts assessed as decrease in eIF4E phosphorylation at 5 uM after 2 hrs by Western blot analysis; method in brief: as §2
[16] = organism: Mus musculus; assay: Inhibition of mTORC1 in mouse 3T3L1 cells assessed as reduction in rpS6 phosphorylation at Ser240/244 residues at 0.1 to 5 uM after 2 hrs by Western blot analysis; type: cell-based; method in brief: as §3
[17] = molecular target: T1, MAP kinase-interacting serine/threonine-protein kinase 1/2 (Homo sapiens); assay: Inhibition of MNK in human MDA-MB-231 cells assessed as decrease in eIF4E phosphorylation at 1 uM after 2 hrs by Western blot analysis; type: cell-based; method in brief: as §5
[18] = molecular target: MAP kinase-interacting serine/threonine-protein kinase 2 (Homo sapiens) (UniProt Q9HBH9); assay: Inhibition of GST-fused MNK2a (unknown origin) expressed in HEK293 cells using eIF4E as substrate after 30 mins by Western blot analysis; type: cell-based; method in brief: as §4
[19] = molecular target: MAP kinase-interacting serine/threonine-protein kinase 2 (Mus musculus) (UniProt Q8CDB0); assay: Inhibition of MNK2 in C57BL/6J mouse embryonic fibroblasts assessed as decrease in eIF4E phosphorylation at 5 uM after 2 hrs by Western blot analysis; method in brief: as §2

Sequence of MAP kinase-interacting serine/threonine-protein kinase 1 (Mus musculus) (O08605 whole entry): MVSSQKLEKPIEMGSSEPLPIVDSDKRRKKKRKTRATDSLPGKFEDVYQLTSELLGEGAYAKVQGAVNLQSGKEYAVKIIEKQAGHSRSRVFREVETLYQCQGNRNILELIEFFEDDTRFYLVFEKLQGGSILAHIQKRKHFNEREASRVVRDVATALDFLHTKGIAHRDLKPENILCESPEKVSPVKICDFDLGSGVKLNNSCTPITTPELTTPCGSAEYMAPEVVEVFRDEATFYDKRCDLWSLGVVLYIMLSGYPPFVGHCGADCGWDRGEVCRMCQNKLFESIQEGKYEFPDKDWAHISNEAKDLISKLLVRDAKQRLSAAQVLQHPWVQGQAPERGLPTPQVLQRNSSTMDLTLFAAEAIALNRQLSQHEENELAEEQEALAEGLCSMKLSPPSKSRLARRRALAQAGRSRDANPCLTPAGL
Sequence of MAP kinase-interacting serine/threonine-protein kinase 2 (Mus musculus) (Q8CDB0 whole entry): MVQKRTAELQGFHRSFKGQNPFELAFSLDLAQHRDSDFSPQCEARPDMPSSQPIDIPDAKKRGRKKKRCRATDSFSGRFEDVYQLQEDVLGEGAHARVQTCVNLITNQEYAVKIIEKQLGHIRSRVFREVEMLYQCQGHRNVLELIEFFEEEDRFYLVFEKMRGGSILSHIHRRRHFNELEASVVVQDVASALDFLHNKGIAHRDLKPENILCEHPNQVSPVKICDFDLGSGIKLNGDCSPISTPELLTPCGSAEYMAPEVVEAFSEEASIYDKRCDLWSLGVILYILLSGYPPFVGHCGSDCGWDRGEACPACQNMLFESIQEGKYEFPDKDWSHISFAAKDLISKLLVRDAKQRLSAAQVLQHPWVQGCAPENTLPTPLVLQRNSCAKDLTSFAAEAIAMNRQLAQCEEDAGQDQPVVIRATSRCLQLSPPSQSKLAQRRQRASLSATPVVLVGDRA
Sequence of MAP kinase-interacting serine/threonine-protein kinase 1 (Homo sapiens) (Q9BUB5 whole entry, looked up, the tested form may be a part): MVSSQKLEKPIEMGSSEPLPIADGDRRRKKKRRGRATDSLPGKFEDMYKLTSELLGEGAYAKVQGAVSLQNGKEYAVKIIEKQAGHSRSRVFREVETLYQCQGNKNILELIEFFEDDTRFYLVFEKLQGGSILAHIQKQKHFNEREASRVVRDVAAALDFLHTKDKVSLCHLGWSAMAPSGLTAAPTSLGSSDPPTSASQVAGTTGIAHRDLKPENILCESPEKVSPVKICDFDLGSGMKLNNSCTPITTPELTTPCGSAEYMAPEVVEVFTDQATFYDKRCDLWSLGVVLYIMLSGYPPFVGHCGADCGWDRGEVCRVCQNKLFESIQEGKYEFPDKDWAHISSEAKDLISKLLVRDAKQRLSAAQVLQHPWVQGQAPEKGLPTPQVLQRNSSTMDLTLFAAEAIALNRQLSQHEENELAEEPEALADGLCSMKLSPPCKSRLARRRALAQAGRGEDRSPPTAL
Sequence of Mitogen-activated protein kinase 1 and 3 (ERK2 and ERK1) (Mus musculus) (P63085 whole entry, looked up): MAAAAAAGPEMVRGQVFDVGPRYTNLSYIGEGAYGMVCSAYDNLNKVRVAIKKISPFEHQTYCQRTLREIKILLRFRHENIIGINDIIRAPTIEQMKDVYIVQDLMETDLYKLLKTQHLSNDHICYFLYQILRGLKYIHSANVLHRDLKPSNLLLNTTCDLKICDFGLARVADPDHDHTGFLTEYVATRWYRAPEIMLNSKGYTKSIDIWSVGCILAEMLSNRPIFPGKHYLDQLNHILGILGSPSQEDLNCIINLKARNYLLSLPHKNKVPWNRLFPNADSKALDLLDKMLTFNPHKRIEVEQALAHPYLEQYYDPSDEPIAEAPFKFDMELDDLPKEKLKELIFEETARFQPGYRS
Sequence of Mitogen-activated protein kinase 1 and 3 (ERK2 and ERK1) (Mus musculus) (Q63844 whole entry, looked up): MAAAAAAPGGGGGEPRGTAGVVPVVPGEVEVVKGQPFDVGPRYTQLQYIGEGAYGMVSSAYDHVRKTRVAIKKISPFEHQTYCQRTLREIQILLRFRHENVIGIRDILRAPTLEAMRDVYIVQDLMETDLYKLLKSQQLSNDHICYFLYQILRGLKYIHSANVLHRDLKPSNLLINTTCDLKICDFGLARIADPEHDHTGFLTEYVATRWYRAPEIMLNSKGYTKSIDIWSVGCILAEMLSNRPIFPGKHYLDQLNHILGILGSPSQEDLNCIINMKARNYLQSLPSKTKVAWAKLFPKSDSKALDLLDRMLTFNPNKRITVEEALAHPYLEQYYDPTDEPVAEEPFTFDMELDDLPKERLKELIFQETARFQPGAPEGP
Sequence of MAP kinase-interacting serine/threonine-protein kinase 2 (Homo sapiens) (Q9HBH9 whole entry, looked up, the tested form may be a part): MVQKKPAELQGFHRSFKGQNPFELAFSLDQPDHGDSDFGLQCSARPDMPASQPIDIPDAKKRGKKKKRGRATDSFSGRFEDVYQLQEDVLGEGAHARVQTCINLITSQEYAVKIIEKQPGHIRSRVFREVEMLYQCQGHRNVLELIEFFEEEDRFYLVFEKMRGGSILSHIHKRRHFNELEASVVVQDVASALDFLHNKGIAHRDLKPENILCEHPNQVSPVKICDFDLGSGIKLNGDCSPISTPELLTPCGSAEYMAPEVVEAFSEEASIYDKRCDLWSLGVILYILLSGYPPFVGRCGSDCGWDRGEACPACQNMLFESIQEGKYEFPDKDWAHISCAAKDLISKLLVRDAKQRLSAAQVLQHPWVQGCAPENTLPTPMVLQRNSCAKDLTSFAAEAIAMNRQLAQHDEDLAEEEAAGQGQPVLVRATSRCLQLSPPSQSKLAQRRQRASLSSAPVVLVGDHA

Row | Compound | Activity [1] | MNK inhibition (active/not active) [2] | further results
1 | COc1cc(F)ccc1Nc1ncnc2sc(C(=O)N3CCCC3)c(C)c12 | Non-Toxic | Active | –
2 | COc1cc(F)ccc1Nc1ncnc2sc(C(=O)NCCCN3CCCC3)c(C)c12 | Non-Toxic | Active | –
3 | Cc1c(C(=O)NC2CCCCC2)sc2ncnc(Nc3ccc(F)cc3OC(C)C)c12 | Non-Toxic | Active | –
4 | Cc1c(C(=O)OCCCO)sc2ncnc(Nc3ccc(F)cc3OC(C)C)c12 | Non-Toxic | Active | –
5 | COc1cc(F)ccc1Nc1ncnc2sc(C(=O)OCCO)c(C)c12 | Non-Toxic | – | –
6 | COc1cc(F)ccc1Nc1ncnc2sc(C(=O)NCC(C)(C)CN(C)C)c(C)c12 | Non-Toxic | – | –
7 | Cc1c(C(=O)N2CCCC2)sc2ncnc(Nc3ccc(F)cc3OC(C)C)c12 | Non-Toxic | Active | –
8 | COc1cc(F)ccc1Nc1ncnc2sc(C(=O)N3CCCCC3)c(C)c12 | Non-Toxic | Active | –
9 | COc1cc(F)ccc1Nc1ncnc2sc(C(=O)NCCc3ccncc3)c(C)c12 | Non-Toxic | Active | –
10 | Cc1c(C(=O)N2CCOCC2)sc2ncnc(Nc3ccc(F)cc3OC(C)C)c12 | Non-Toxic | Active | –
11 | COc1cc(F)ccc1Nc1ncnc2sc(C(=O)NCCCN(C)C)c(C)c12 | – | inactive | –
12 | Cc1c(C(=O)N2CCN(C)CC2)sc2ncnc(Nc3ccc(F)cc3OC(C)C)c12 | Non-Toxic | Active | –
13 | Cc1c(C(=O)NCCc2c[nH]cn2)sc2ncnc(Nc3ccc(F)cc3OC(C)C)c12 | Non-Toxic | Active | inhibition of eIF4E phosphorylation (active/not active) [3]: inactive
14 | Cc1c(C(=O)OCCc2ccccc2)sc2ncnc(Nc3ccc(F)cc3OC(C)C)c12 | Non-Toxic | Active | –
15 | COC(=O)c1sc2ncnc(Nc3ccc(F)cc3OC(C)C)c2c1C | – | inactive | –
16 | Cc1c(C(=O)OCCO)sc2ncnc(Nc3ccc(F)cc3OC(C)C)c12 | – | Active | –
17 | COc1cc(F)ccc1Nc1ncnc2sc(C(=O)NCCCN3CCOCC3)c(C)c12 | Non-Toxic | Active | –
18 | COc1cc(F)ccc1Nc1ncnc2sc(C(=O)NC3CCCCC3)c(C)c12 | Non-Toxic | Active | –
19 | COc1cc(F)ccc1Nc1ncnc2sc(C(=O)NCCCO)c(C)c12 | Non-Toxic | Active | –
20 | Cc1c(C(=O)N2CCCCC2)sc2ncnc(Nc3ccc(F)cc3OC(C)C)c12 | Non-Toxic | Active | –
21 | Cc1c(C(=O)NCCCO)sc2ncnc(Nc3ccc(F)cc3OC(C)C)c12 | – | Active | –
22 | Cc1c(C(=O)NCCCN(C)C)sc2ncnc(Nc3ccc(F)cc3OC(C)CF)c12 (configuration not stated) | Non-Toxic | Active | inhibition [4]: 50%; inhibition [5]: Active; inhibition [6]: inactive; inhibition [7]: inactive; inhibition of eIF4E phosphorylation (active/not active) [3]: Active; inhibition [8]: inactive; inhibition [9]: Active; inhibition [10]: Active; inhibition [11]: Active; inhibition [12]: Active; inhibition [13]: inactive; inhibition [14]: Active; inhibition [15]: 100%; inhibition [16]: inactive; inhibition [17]: 100%; inhibition [18]: Active; inhibition [19]: 100%
23 | Cc1c(C(=O)NCCc2ccncc2)sc2ncnc(Nc3ccc(F)cc3OC(C)C)c12 | Non-Toxic | Active | inhibition of eIF4E phosphorylation (active/not active) [3]: inactive
24 | Cc1c(C(=O)NCC(C)(C)CN(C)C)sc2ncnc(Nc3ccc(F)cc3OC(C)C)c12 | Non-Toxic | Active | inhibition of eIF4E phosphorylation (active/not active) [3]: inactive
25 | Cc1c(C(=O)NCCCN(C)C)sc2ncnc(Nc3ccc(F)cc3OC(C)C)c12 | – | Active | –
26 | Cc1c(C(=O)NCCCN2CCOCC2)sc2ncnc(Nc3ccc(F)cc3OC(C)C)c12 | Non-Toxic | Active | inhibition of eIF4E phosphorylation (active/not active) [3]: inactive
27 | COc1cc(F)ccc1Nc1ncnc2sc(C(=O)NCCc3c[nH]cn3)c(C)c12 | Non-Toxic | Active | –
28 | COc1cc(F)ccc1Nc1ncnc2sc(C(=O)N3CCOCC3)c(C)c12 | Non-Toxic | Active | –
29 | COc1cc(F)ccc1Nc1ncnc2sc(C(=O)N3CCN(C)CC3)c(C)c12 | Non-Toxic | Active | –
